Data set [1] in a line: folding enthalpy; higher = less favourable; fluorescence melt of hairpins on a sequencing array, two-state fit. As to conditions: sodium 0.088 M. An outline of the steps: (§1)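 Folding enthalpy and melting temperature were estimated with bootstrapped two-state fits and combined across four replicates by inverse-variance weighting, with fitted temperatures raised by 9.35 °C to match UV melts. The data were Cy3 fluorescence of library hairpins, with annealed Cy3 and quencher oligos, on a sequenced MiSeq flow cell in 50 mM Na-HEPES pH 8.0, 25 mM NaCl, imaged in 2.5 °C steps up to 60 °C and normalised to pre-quench Cy3 and control constructs.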

Data set [2] can be described thus: melting temperature; fluorescence melt of hairpins on a sequencing array, two-state fit, raised by 9.35 °C to match UV melts. Particulars: sodium 0.088 M. An outline of the steps: as §1

GGCTCCGAAAGGAGGGCC ((((((....)))..))): the folding enthalpy in data set [1] is -15.8 kcal/mol. Besides, the Tm in data set [2] was 52.5 °C.
With GCAATGCGAAAGCCTCGC ((.(.((....)).).)), the folding enthalpy in data set [1] is -10.9 kcal/mol. For the same sequence, the Tm in data set [2] is 31.5 °C.
Consider GTCACCGGAAACGGTGGC (.(((((....))))).), for which the folding enthalpy in data set [1] was -29.4 kcal/mol. Further, the Tm in data set [2] came out at 63.5 °C.
The like results for GACTCAGGAAACCGAGTC (((((.(....).))))) were, in that order, -29.8 kcal/mol and 46.2 °C.
For CGTGGGCGGAAACGCACG (((..(((....)))))), in that order: -13.4 kcal/mol and 53.1 °C.
As for GATCGCGAAAGCGGAATC ((((((....)))..))), in data set [1], the folding enthalpy was -10.9 kcal/mol. For the same sequence, the Tm in data set [2] is 34.8 °C.
GGCCACGAAAGTGATGCC ((((((....)))..))): in data set [1], the folding enthalpy is -27.6 kcal/mol. Besides, the Tm in data set [2] was 51 °C.
For GGGTCATCGAAAGATCCC (((..(((....)))))), in that order: -20.3 kcal/mol and 34.5 °C.
On to GTCGGCGAAAGCCACGAC ((((((....)))..))), for which, in data set [1], the folding enthalpy is -14.4 kcal/mol. In addition, the Tm in data set [2] was found to be 56 °C.
With GCCTGGGGAAACCCGGGC (((.(((....))).))), the folding enthalpy in data set [1] is -39.2 kcal/mol. Further, the Tm in data set [2] amounted to 64.6 °C.
For GATCACGCGGGTGATC ((((((....)))))), in that order: -32 kcal/mol and 57.1 °C.
For GGCAGTCGAAAGACGGCC (((.(((....))).))), in that order: -36.4 kcal/mol and 67.8 °C.
As to CGCTCGGAAACGAGGGCG ((((((....)))..))), the folding enthalpy in data set [1] was -12.4 kcal/mol. The Tm in data set [2] amounted to 51.7 °C.
For GGCGTATCGAAAGATGCC (((..(((....)))))), in that order: -22.5 kcal/mol and 47.9 °C.
The like results for GTTATCCCGAAAGGGAAC (((..(((....)))))) were, in that order, -10 kcal/mol and 26.8 °C.
The like results for GACATTGAAAAATGTC ((((((....)))))) were, in that order, -31.1 kcal/mol and 50.3 °C.
For GCGGGGCGAAAGCCGTGC ((..(((....)))..)), the folding enthalpy in data set [1] is -27.3 kcal/mol. The Tm in data set [2] was determined as 62.5 °C.
Regarding GGCGGTGGAAACACCGTC (.(((((....))))).), the folding enthalpy in data set [1] is -23.9 kcal/mol. Also, the Tm in data set [2] came to 65.8 °C.
For GTGTGTGGAAACACATGC (..((((....))))..), in that order: -18.8 kcal/mol and 49.6 °C.
For GCAGTCGAAAGACTCTGC ((((((....)))..))), in that order: -16.1 kcal/mol and 41.8 °C.
For GCCCATCGAAAGATCGGC (((.(((....))).))), in that order: -33.6 kcal/mol and 44.5 °C.
For the sequence GAAGGCGAAAGCCCCTTC ((((((....)))..))), the folding enthalpy in data set [1] was -9.89 kcal/mol. In data set [2], the Tm stood at 35.1 °C.
As to GATCCAGAGCTGGATC ((((((....)))))), the folding enthalpy in data set [1] was -37.6 kcal/mol. The Tm in data set [2] was 50.4 °C.
For GCACCAGGAAACCGGTGC (((((.(....).))))), in that order: -42.4 kcal/mol and 58.3 °C.
In the case of GATCTAATCGTAGATC ((((((....)))))), the folding enthalpy in data set [1] is -13.7 kcal/mol. For the same sequence, the Tm in data set [2] came to 36.1 °C.
Regarding GAAACAGGAAACCGTTTC (((((.(....).))))), the folding enthalpy in data set [1] was -24.3 kcal/mol. The Tm in data set [2] is 35.8 °C.
For GAATAGCGAAAGCTTTTC (((.(((....))).))), in that order: -20.6 kcal/mol and 36.6 °C.
With GCTACTCCGAAAGGAAGC (((..(((....)))))), in data set [1], the folding enthalpy is -17.9 kcal/mol. In addition, the Tm in data set [2] came to 30.1 °C.
With GATCGCTGGTGCGATC ((((((....)))))), the folding enthalpy in data set [1] was -34.2 kcal/mol. Further, the Tm in data set [2] was determined as 68.6 °C.
The like results for GTAGACGAAAGTCTGTAC ((((((....)))..))) were, in that order, -11.6 kcal/mol and 36.8 °C.
Take GTCTTGCGAAAGCATGAC (((.(((....))).))): in data set [1], the folding enthalpy was -37.7 kcal/mol. Besides, the Tm in data set [2] worked out at 56.1 °C.
In the case of GTGAATACGAAAGTACAC (((..(((....)))))), the folding enthalpy in data set [1] was -12.5 kcal/mol. For the same sequence, the Tm in data set [2] came to 27.5 °C.
For GATCTTCTGTAAGATC ((((((....)))))), in that order: -34.7 kcal/mol and 43.1 °C.
The like results for GACGACGAAAGTCTTGTC ((((((....)))..))) were, in that order, -16.2 kcal/mol and 40.3 °C.
For GCGCCTGGAAACAGGTGC ((.((((....)))).)), in that order: -46.6 kcal/mol and 64.2 °C.
As for GCAGATACGAAAGTATGC (((..(((....)))))), the folding enthalpy in data set [1] was -22.3 kcal/mol. For the same sequence, the Tm in data set [2] is 36.5 °C.
For GTATGCGGAAACGCGTAC (((.(((....))).))), in that order: -31.9 kcal/mol and 55 °C.
GATCCATGGTTGGATC ((((((....)))))): the folding enthalpy in data set [1] was -42.8 kcal/mol. Also, the Tm in data set [2] was 51.3 °C.
The like results for GCGGTGGGAAACCGTCGC (((..((....))..))) were, in that order, -14.3 kcal/mol and 55.5 °C.
For GCTTCGCGAAAGCGACGC ((.((((....)))).)), in that order: -22.5 kcal/mol and 60.9 °C.
For GATCTAATGGTAGATC ((((((....)))))), the folding enthalpy in data set [1] is -27 kcal/mol. Moreover, the Tm in data set [2] turned out to be 35.4 °C.
The like results for GTTACCGAAAGGTGTAAC ((((((....)))..))) were, in that order, -14.9 kcal/mol and 32.2 °C.
GCCGTACCGAAAGGTGGC (((..(((....)))))): the folding enthalpy in data set [1] was -25.1 kcal/mol. Also, in data set [2], the Tm amounted to 53.8 °C.
For GATCGGTTACCCGATC ((((((....)))))), in that order: -41.4 kcal/mol and 57.3 °C.
In the case of GCAACGGGAAACCGTCGC ((.((((....)))).)), in data set [1], the folding enthalpy is -28.3 kcal/mol. Besides, in data set [2], the Tm is 49.4 °C.
For GCCCAAGGAAACTCGGGC ((((.((....)).)))), in that order: -26.9 kcal/mol and 48.8 °C.
Take GTGAACGAAAGTTCAC ((((((....)))))): the folding enthalpy in data set [1] was -26 kcal/mol. In addition, the Tm in data set [2] is 68.6 °C.
For GTCCAGCGAAAGCTGAC (((.(((....)))))), in that order: -11.4 kcal/mol and 46.4 °C.
For GTACTACGAAAGTAATAC (((.(((....))).))), in that order: -15.2 kcal/mol and 29.8 °C.
For the sequence CGTTAACGGAAACGTACG (((..(((....)))))), the folding enthalpy in data set [1] was -17.6 kcal/mol. In addition, the Tm in data set [2] was 37 °C.
The like results for GCGTCGCGAAAGCAATGC ((.(.((....)).).)) were, in that order, -21.6 kcal/mol and 43.9 °C.
For GGCACGGGAAACTGTGCC (((((.(....).))))), in that order: -41.4 kcal/mol and 62.2 °C.
Take GGAAGTCGAAAGACCTCC (((.(((....))).))): the folding enthalpy in data set [1] was -27.1 kcal/mol. Besides, in data set [2], the Tm was 43.3 °C.
Consider GATCACATGTGTGATC ((((((....)))))), for which, in data set [1], the folding enthalpy was -43.2 kcal/mol. The Tm in data set [2] is 57.2 °C.
For GGCGCTGCGAAAGCAGCC (((..(((....)))))), in that order: -6.28 kcal/mol and 58.1 °C.

The record behind these values is the array DNA melting data of Ke et al. (doi:10.1101/2024.01.08.574731).
